The results in this text go back to paper PMC11956031 (RSC Medicinal Chemistry, 2025).

Test [1] has as its system PSN-1 (pancreatic) cancer cells. The test is described as follows: MTT cytotoxicity, PSN-1 cells, 72 h. It is filed as cell-based, human. To be noted: read-out: IC50 PSN-1, 72 h incubation. In outline: (§1)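 Cells kept in log phase at 37 °C, 5% CO2, 10% FCS, 2 mM L-glutamine; RPMI-1640 for HCT-15, PSN-1, NTERA-2, 2008 and C13*; DMEM for MDA-MB-231 and HEK293; F-12 HAM's for CHO. C13* selected from 2008 with low-dose cisplatin. 72 h exposure, 0.5% final DMSO. IC50 at 570 nm vs untreated by 4-PL. RF = C13*/2008 IC50; panel average of IC50s.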

Test [2] relates to human embryonic kidney (HEK-293) cells. The test is described as follows: MTT cytotoxicity, non-tumor HEK-293 cells. Type of test: cell-based. To be noted: read-out: IC50 HEK-293, 72 h incubation. In a few lines: as §1
Test [3] relates to NTERA-2 (embryonal) cancer cells. The test is described as follows: MTT cytotoxicity, NTERA-2 cells, 72 h. Type of test: cell-based, human. To be noted: read-out: IC50 NTERA-2, 72 h incubation. In outline:
as §1

In test [4] the test system is C13* cancer cells (ovarian, resistant to cisplatin). The test is described as follows: MTT cytotoxicity, cisplatin-resistant C13* cells, 72 h. It is filed as cell-based, human. In a few lines:
as §1

Test [5] deals with MDA-MB-231 (breast) cancer cells. The test is described as follows: MTT cytotoxicity, MDA-MB-231 cells, 72 h. It is filed as cell-based, human. To be noted: read-out: IC50 MDA-MB-231, 72 h incubation. In a few lines: as §1
The test system of test [6] is 2008 (ovarian) cancer cells. The test is described as follows: MTT cytotoxicity, 2008 cells, 72 h. Type of test: cell-based, human. To be noted: read-out: IC50 2008, 72 h incubation. In outline:
as §1

For test [7], the system named is Chinese hamster ovary (CHO) cells. The test is described as follows: MTT cytotoxicity, non-tumor CHO cells. It is filed as cell-based. The note with it: read-out: IC50 CHO, 72 h incubation. In a few lines: as §1
The test system of test [8] is 2008 cancer cell spheroids. The test is described as follows: 3D spheroids APH assay, 2008. Type of test: cell-based, human. To be noted: read-out: IC50 3D spheroids 2008, 72 h incubation. In outline: (§2)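 2.5 × 10^3 2008 or NTERA-2 cells per well grown as spheroids in phenol red-free F-12 HAM's with 10% FCS and 20% methyl cellulose stock. Treated 72 h; DMSO stocks, 0.5% final DMSO; cisplatin from 0.9% NaCl. Viability by modified acid phosphatase assay. IC50 from 405 nm absorbance vs untreated, 4-PL fit.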

Test [9] has as its system NTERA-2 cancer cell spheroids. The test is described as follows: 3D spheroids APH assay, NTERA-2. It is filed as cell-based, human. To be noted: read-out: IC50 3D spheroids NTERA-2, 72 h incubation. In a few lines:
as §2

Test [10] concerns HCT-15 (colorectal) cancer cells. The test is described as follows: MTT cytotoxicity, HCT-15 cells, 72 h. It is filed as cell-based, human. The note with it: read-out: IC50 HCT-15, 72 h incubation. In a few lines: as §1

SMILES strings stand for the structures.

`N.N.[Cl][Pt][Cl]` [Cisplatin, cisplatin]: the IC50 in [1] turned out to be 12 ± 3 µM; in test [2] it was 14 ± 3 µM; in test [3] it was 15 ± 3 µM; in test [4] (read-out: IC50 C13*, 72 h incubation, MTT, cisplatin-resistant cells), 25 ± 2 µM; in test [5], 22 ± 4 µM; in test [6], 2 ± 1 µM. For the same compound, the IC50 was 29 ± 3 µM in [7], 13.9 ± 0.8 µM in test [8], 50 ± 5 µM in [9] and 14 ± 2 µM in test [10]. The “resistance factor (RF)” value in test [4] (in brackets, ratio IC50 resistant C13* / sensitive 2008 cells) worked out at 11.7.

The term IC50 denotes the midpoint of a concentration-inhibition curve.
